The list is not random: actives were taken first. Their share in the collection is about 3.7%.
KCNK3 inh – human KCNK3 channel inhibitors, primary screen, CHO cells, FluxOR thallium flux, B-score | B-score at 10 µM | FluxOR fluorescence; hits give low values | hit rate 0.84% among 340,000;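 active = B-score under library mean minus 4 SD, starting fluorescence ratio at most library mean plus 5 SD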;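 note: more negative B-score means stronger inhibition of thallium flux through KCNK3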
KCNQ1 pot – potentiators or activators of KCNQ1 channel, primary screen, cell-based, thallium flux, high-throughput | CHO-K1 KCNQ1, thallium flux FluxOR fluorescence; hits give high values | hit rate 0.35% among 310,000 | B-score at 10 µM | Potassium voltage-gated channel subfamily KQT member 1 (Homo sapiens), P51787 | AID 2648, 2010;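 active = fluorescence ratio B-score, a plate-corrected score, at least three library SD, with initial intensity B-score within 5 SD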
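Assay system: stable KCNQ1 CHO-K1 line; medium: assay buffer, equal DMSO in all wells; timing: 90 min dye loading and 20 min compound exposure, both at room temperature; technique: kinetic FluxOR thallium fluorescence, 10-s 1-Hz baseline, 110-s post-stimulus read; read-out basis: B score of baseline-normalized fluorescence ratio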
KCNK9 inh – KCNK9 potassium channel inhibitors, primary screen, HEK293 cells, thallium flux; Potassium channel subfamily K member 9 (Homo sapiens), Q9NPC2; FluxOR thallium flux fluorescence; hits give low values; B-score at 10 µM; hit rate 1.2% among 310,000; AID 488922, 2010;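 active = ratio B-score over 3 SD below the library mean, with starting fluorescence within 5 SD of its mean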;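 note: negative B-score means less thallium flux so channel inhibition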
KCNQ1 inh – inhibitors of human KCNQ1 channel, primary screen, cell-based, thallium flux, high-throughput; B-score at 10 µM; hit rate 1.3% among 310,000; Potassium voltage-gated channel subfamily KQT member 1 (Homo sapiens), P51787; AID 2642, 2010; CHO-K1 KCNQ1, FluxOR thallium flux fluorescence; hits give high values;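 active = compounds whose thallium flux B-score, printed positive for inhibition, exceeds three library SD while starting fluorescence stays within three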;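 note: channel opened by potassium depolarization with thallium stimulus after 20 min compound exposure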
Kir21 inh – inhibitors of mouse Kir2.1 inward-rectifier potassium channel. HEK293-Kir2.1, FluxOR thallium flux fluorescence; hits give low values. B-score at 10 µM. hit rate 0.85% among 310,000. AID 1672, 2009;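 active = fluorescence ratio B-score at or below minus 3 SD of library scores, with starting-brightness B-score within 2 SD, cut at about -4.2 in these data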;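 note: channel flux triggered by added potassium and thallium sulfate stimulus; B-score of peak minus minimum fluorescence over baseline after thallium stimulus; more negative B-score means stronger Kir2.1 block with less thallium influx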
Target sequence (P35561 whole entry, looked up): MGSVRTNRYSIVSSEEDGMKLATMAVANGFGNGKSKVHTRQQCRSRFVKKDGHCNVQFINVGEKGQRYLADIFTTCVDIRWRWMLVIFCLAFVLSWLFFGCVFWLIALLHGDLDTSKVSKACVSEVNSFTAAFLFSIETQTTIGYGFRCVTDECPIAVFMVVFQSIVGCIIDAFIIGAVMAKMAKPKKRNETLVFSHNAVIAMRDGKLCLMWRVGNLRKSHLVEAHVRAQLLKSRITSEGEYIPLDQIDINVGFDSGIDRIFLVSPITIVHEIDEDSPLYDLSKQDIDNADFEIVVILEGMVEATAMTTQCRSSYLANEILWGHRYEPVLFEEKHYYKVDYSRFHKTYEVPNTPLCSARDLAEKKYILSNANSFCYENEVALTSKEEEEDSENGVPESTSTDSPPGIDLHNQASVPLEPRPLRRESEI
hERG protect – hERG rescue from dofetilide block, primary screen, cell-based, CHO-hERG, FluxOR thallium flux, dofetilide IC70 | Voltage-gated inwardly rectifying potassium channel KCNH2 (Homo sapiens), Q12809 | dofetilide IC70 present | activation (rescue from dofetilide block), less the hit threshold, % at 10 µM | hit rate 0.51% among 310,000 | AID 1511, 2009;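 active = activation above the mean of controls blocked by dofetilide plus 5 SD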;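 note: thallium influx through hERG after potassium depolarization seen as dye fluorescence rise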
KCNK3 inh conf – retest of human KCNK3 channel inhibitors, confirmation, CHO cells, FluxOR thallium flux, triplicate. shares compounds with KCNK3 inh. FluxOR fluorescence; 0% buffer, 100% carvedilol maximal block. ratio percent of control, % at 10 µM. hit rate 99% among 2,400. AID 651638, 2012;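 active = ratio percent of control, averaged over triplicates, above buffer control mean plus 5 SD, cut at about 64% in these data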;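 note: ratio is the fluorescence rise from min to max over baseline after thallium stimulus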
KCNK3 uninduced – thallium flux inhibition in non-induced cells, primary screen, counter-screen for KCNK3 inhibitor project, cell-based, non-induced KCNK3 line, FluxOR thallium, triplicate; hit rate 40% among 2,400; non-induced KCNK3 parental cells; hits give low values; thallium flux ratio (lower = more inhibition) at 10 µM; shares compounds with KCNK3 inh;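 active = thallium flux ratio, averaged over three wells, more than 5 SD below the buffer control mean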;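 note: host cells are CHO cells without KCNK3 induction; ratio is peak minus trough fluorescence over baseline then normalized to buffer controls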
The depositor's hits bear a star.

Screening CCOC(=O)c1ccccc1NC(=O)C(C)Oc1ccccc1 (stereo not drawn) returned KCNK3 inh -9.97*, KCNQ1 pot inactive, KCNK9 inh inactive, KCNQ1 inh inactive, Kir21 inh -1.81, hERG protect -9.4, KCNK3 inh conf 78.0* and KCNK3 uninduced inactive.
CCOc1ccc(/C=C2\SC(=S)N(N3C(=O)C4CC4C3=O)C2=O)cc1 (stereo not drawn) was read as KCNK3 inh inactive, KCNQ1 pot inactive, KCNK9 inh inactive, KCNQ1 inh inactive, Kir21 inh -0.19 and hERG protect -5.7.
`CCCc1cc(C(=O)Cc2ccc(C(=O)OCC)o2)c(O)cc1O` gave KCNK3 inh -11.2*, KCNQ1 pot inactive, KCNK9 inh -16.9*, KCNQ1 inh inactive, Kir21 inh -2.77, hERG protect -2.8, KCNK3 inh conf 104.3* and KCNK3 uninduced 0.133*.
Screening COc1cccc(CN(C)C(=O)c2ccc(COc3ccc(Cl)cc3)cc2)c1OC returned KCNK3 inh -11.2*, KCNQ1 pot inactive, KCNK9 inh inactive, KCNQ1 inh inactive, Kir21 inh -0.85, hERG protect -14.5, KCNK3 inh conf 134.0* and KCNK3 uninduced 0.148*.
For COc1ccc2c(c1)C(c1cccs1)=NNC(c1ccncc1)=N2 the results were KCNK3 inh -8.77*, KCNQ1 pot inactive, KCNK9 inh inactive, KCNQ1 inh inactive, Kir21 inh -0.02, hERG protect -9.3, KCNK3 inh conf 65.7* and KCNK3 uninduced inactive.
`C/C(=N\Nc1cc(C)nc(-c2ccccc2O)n1)c1ccccc1O` gave KCNK3 inh -9.07*, KCNQ1 pot inactive, KCNK9 inh inactive, KCNQ1 inh 10*, Kir21 inh -0.24, hERG protect -21.4, KCNK3 inh conf 105.7* and KCNK3 uninduced inactive.
COc1ccc2c(C(=O)c3ccc(C)cc3)n(CCCC(N)=O)[n+]([O-])c2c1 was read as KCNK3 inh inactive, KCNQ1 pot inactive, KCNK9 inh inactive, KCNQ1 inh inactive, Kir21 inh 1.11 and hERG protect -9.0.
COCCn1c(SCC(=O)N(C)C2CCS(=O)(=O)C2)nc2ccccc2c1=O (stereo not drawn) was read as KCNK3 inh inactive, KCNQ1 pot inactive, KCNK9 inh inactive, KCNQ1 inh inactive, Kir21 inh 0.53 and hERG protect -9.3.
COc1cc(NC(=O)CN2C(=O)COc3ccc(S(=O)(=O)N4CCCCC4)cc32)cc(OC)c1 was read as KCNK3 inh -8.81*, KCNQ1 pot inactive, KCNK9 inh inactive, KCNQ1 inh inactive, Kir21 inh -0.97, hERG protect -10.4, KCNK3 inh conf 113.0* and KCNK3 uninduced inactive.
COc1ccccc1NC(=O)c1ccccc1N(Cc1ccccc1)S(C)(=O)=O was read as KCNK3 inh inactive, KCNQ1 pot inactive, KCNK9 inh inactive, KCNQ1 inh inactive, Kir21 inh -0.99 and hERG protect -12.7.
`CNCc1sccc1C` gave KCNK3 inh inactive, KCNQ1 pot inactive, KCNK9 inh inactive, KCNQ1 inh inactive, Kir21 inh 0.03 and hERG protect -8.3.
`O=C(c1cccs1)c1cn(CC(=O)N2CCc3ccccc3C2)c2ccccc12` gave KCNK3 inh -10.6*, KCNQ1 pot inactive, KCNK9 inh inactive, KCNQ1 inh inactive, Kir21 inh -0.5, hERG protect -9.8, KCNK3 inh conf 80.3* and KCNK3 uninduced inactive.

Screening results as filed in PubChem.
